Assay results: ChEMBL document CHEMBL5649170, “Sustained microglial depletion with CSF1R inhibitor impairs parenchymal plaque development in an Alzheimer's disease model” (Nat Commun, 2019)
The source made the active and inactive calls. The rule behind the calls is not given here.

Key:
Mus musculus [1] = test: Antialzheimer activity in 5XFAD mouse assessed as number of Thio-S positive plaques per FOV in thalamus at 1200 ppm administered as rodent chow starting from 1.5 months and measured after 4 months by Thio-S staining based confocal microscopic analysis (reference value: 139 to 224); type: functional; settings: route po, time 2.5 months, 1825 h
[2] = target: Serine/threonine-protein kinase 4 (Homo sapiens, UniProt Q13043); test: Inhibition of STK4 (unknown origin)
[3] = Effect on C1qa gene expression in 5XFAD mouse hippocampus at 1200 ppm administered as rodent chow starting from 1.5 months and measured after 7 months by RNA-Seq analysis (reference value: 61.868 to 70.581 RPKM); type: functional; settings: route po, time 5.5 months, 4015 h
How it was run: (§1)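 WT and 5xFAD mice were treated with 1200 ppm PLX5622 chow or control chow from 1.5 to 7 months of age. Brains were microdissected into cortex, hippocampus and thalamus, and RNA was extracted from tissue powder. Whole-transcriptome RNA-Seq libraries were sequenced, with n = 4 per group per region (48 samples).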

[4] = Effect on Csf1r RPKM gene expression in 5XFAD mouse hippocampus at 1200 ppm administered as rodent chow starting from 1.5 months and measured after 7 months by RNA-Seq analysis (reference value: 33.840 to 41.629 RPKM); type: functional; settings: route po, time 5.5 months, 4015 h
Mus musculus [5] = test: Induction of cerebral amyloid angiopathy in […] mouse at 1200 ppm administered as rodent chow for 24 weeks by immunolabeling based confocal microscopic analysis; type: functional, organism-based; settings: route po
[6] = target: Protein kinase C iota type (Homo sapiens, UniProt P41743); test: Inhibition of PRKCI (unknown origin)
[7] = AUC (0 to infinity) in dog at 1.00 mg/kg, iv administered as single dose; type: ADME, organism-based, Canis lupus familiaris; settings: in vivo
[8] = AUC (0 to infinity) in mouse at 45 mg/kg, po administered as single dose via gavage; type: ADME, organism-based; settings: in vivo
Mus musculus [9] = test: Antialzheimer activity in 5XFAD mouse assessed as alteration in plaque morphology by measuring mean plaque intensity in subiculum at 1200 ppm administered as rodent chow starting from 1.5 months and measured after 7 months by Thio-S labeling based confocal microscopic analysis (reference value: 129.81 to 150.11); type: functional; settings: route po, time 5.5 months, 4015 h
[10] = Effect on C1qa gene expression in wild type mouse cortex at 1200 ppm administered as rodent chow starting from 1.5 months and measured after 7 months by RNA-Seq analysis (reference value: 16.071 to 20.526 RPKM); type: functional; settings: route po, time 5.5 months, 4015 h; how it was run: as §1
[11] = target: Casein kinase I isoform gamma-2 (Homo sapiens, UniProt P78368); test: Inhibition of CSNK1G2 (unknown origin)
[12] = target: Calcium/calmodulin-dependent protein kinase type II subunit beta (Homo sapiens, UniProt Q13554); test: Inhibition of CAMK2B (unknown origin)
[13] = target: Ribosomal protein S6 kinase alpha-1 (Homo sapiens, UniProt Q15418); test: Inhibition of RPS6KA1 (unknown origin)
Mus musculus [14] = test: Effect on APP processing pathway in 5XFAD mouse assessed as C83 protein signal intensity in cortex at 1200 ppm administered as rodent starting from 1.5 months and measured after 7 months (reference value: 37.776 to 172.037 %); type: functional; settings: route po, time 5.5 months, 4015 h
[15] = target: Protein kinase C gamma type (Homo sapiens, UniProt P05129); test: Inhibition of PRKCG (unknown origin)
[16] = Oral bioavailability in female rat at 45 mg/kg administered as single via gavage; type: ADME, organism-based; settings: in vivo
Mus musculus [17] = test: Prevention of Gabrb2 gene downregulation in 5XFAD mouse hippocampus at 1200 ppm administered as rodent chow starting from 1.5 months and measured after 7 months by Nanostring analysis; type: functional, tissue-based; settings: route po, time 5.5 months
[18] = target: Protein-tyrosine kinase 2-beta (Homo sapiens, UniProt Q14289); test: Inhibition of PTK2B (unknown origin)
[19] = Effect on Ctsd gene expression in wild type mouse hippocampus at 1200 ppm administered as rodent chow starting from 1.5 months and measured after 7 months by RNA-Seq analysis (reference value: 111.753 to 176.402 RPKM); type: functional; settings: route po, time 5.5 months, 4015 h
[20] = target: Serine/threonine-protein kinase SIK2 (Homo sapiens, UniProt Q9H0K1); test: Inhibition of SNF1LK2 (unknown origin)
[21] = target: Serine/threonine-protein kinase mTOR (Homo sapiens, UniProt P42345); test: Inhibition of FRAP1 (unknown origin)
[22] = AUC (0 to 24 hrs) in mouse plasma at 300 ppm administered as rodent chow for 14 days; type: ADME, cell-free; settings: route po, time 14 day
[23] = Effect on Scn1b gene expression in wildtype mouse hippocampus assessed as percent change in Reads Per kilo base per Million mapped reads at 1200 ppm administered as rodent chow starting from 1.5 months and measured after 7 months by RNA-Seq analysis (reference value: 86.853 to […]); type: functional; settings: route po, time 5.5 months, 4015 h
[24] = Drug concentration in 5XFAD mouse plasma at 1200 ppm administered as rodent chow for 10 to 24 weeks; type: ADME, cell-free; settings: po, time 10-24 weeks
How it was run: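 WT or 5xFAD mice were started at 1.5 months of age on PLX5622 formulated at 1200 ppm in AIN-76A chow, with control chow as comparison. Feeding ran for 10 or 24 weeks. Terminal plasma and brain drug levels were then measured. Groups were sex-balanced and compared by two-tailed independent t-test.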

[25] = target: Insulin-like growth factor 1 receptor (Homo sapiens, UniProt P08069); test: Inhibition of IGF1R (unknown origin)
Mus musculus [26] = test: Antialzheimer activity in 5XFAD mouse assessed as amyloidbeta40 level in detergent insoluble cortex fraction measured per microgram protein at 1200 ppm administered as rodent chow starting from 1.5 months and measured after 7 months by ELISA (reference value: 615.15 to 39796 pg); type: functional; settings: route po, time 5.5 months, 4015 h
How it was run: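 PLX5622 at 1200 ppm in chow given to 5xFAD mice from 1.5 months to 4 or 7 months of age; cortex and thalamus homogenized in TPER (detergent-soluble), pellets re-homogenized in 70% formic acid and spun 100,000 g, 1 h, 4 °C (insoluble); protein by Bradford/Lowry; Aβ species measured by Meso Scale electrochemiluminescence immunoassay, normalized to protein; n = 7–8 per group at 7 months.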

Mus musculus [27] = test: Prevention of Cx3cr1 gene upregulation in 5XFAD mouse hippocampus at 1200 ppm administered as rodent chow starting from 1.5 months and measured after 7 months by Nanostring analysis; type: functional, tissue-based; settings: route po, time 5.5 months
[28] = AUC (0 to 24 hrs) in 5XFAD mouse brain at 1200 ppm administered as rodent chow for 180 days; type: ADME, tissue-based; settings: route po, time 180 day
Mus musculus [29] = test: Antialzheimer activity in 5XFAD mouse assessed as iron reactivity by measuring hemosiderin intensity of prussian blue staining in thalamus at 1200 ppm administered as rodent chow starting from 1.5 months and measured after 4 months by confocal microscopic analysis (reference value: 0.1 to 4.094 a.u.); type: functional; settings: route po, time 2.5 months, 1825 h
How it was run: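 Wild-type or 5xFAD mice fed PLX5622 (1200 ppm) in AIN-76A chow from 1.5 months of age, examined in 4- and 7-month-old cohorts. Brain sections stained with a Prussian blue kit per kit instructions to detect iron deposits (microbleeds).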

[30] = target: Glycogen synthase kinase-3 beta (Homo sapiens, UniProt P49841); test: Inhibition of GSK3B (unknown origin)
[31] = Effect on Itgax gene expression in wild type mouse thalamus at 1200 ppm administered as rodent chow starting from 1.5 months and measured after 7 months by RNA-Seq analysis (reference value: 0.077 to 0.240 RPKM); type: functional; settings: route po, time 5.5 months, 4015 h

Sequence of Casein kinase I isoform gamma-2 (P78368 whole entry, canonical isoform): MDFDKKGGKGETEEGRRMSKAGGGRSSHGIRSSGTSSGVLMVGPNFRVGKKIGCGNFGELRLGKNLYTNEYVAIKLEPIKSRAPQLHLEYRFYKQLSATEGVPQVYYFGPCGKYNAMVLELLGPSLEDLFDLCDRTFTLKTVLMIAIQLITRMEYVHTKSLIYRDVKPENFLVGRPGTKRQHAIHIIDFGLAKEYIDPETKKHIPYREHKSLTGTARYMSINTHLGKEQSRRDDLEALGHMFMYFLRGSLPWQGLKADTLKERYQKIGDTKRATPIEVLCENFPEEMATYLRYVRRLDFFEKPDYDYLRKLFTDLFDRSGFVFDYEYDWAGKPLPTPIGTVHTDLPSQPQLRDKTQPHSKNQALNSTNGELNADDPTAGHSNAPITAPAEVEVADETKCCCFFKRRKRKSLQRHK
Sequence of Serine/threonine-protein kinase 4 (Q13043 whole entry): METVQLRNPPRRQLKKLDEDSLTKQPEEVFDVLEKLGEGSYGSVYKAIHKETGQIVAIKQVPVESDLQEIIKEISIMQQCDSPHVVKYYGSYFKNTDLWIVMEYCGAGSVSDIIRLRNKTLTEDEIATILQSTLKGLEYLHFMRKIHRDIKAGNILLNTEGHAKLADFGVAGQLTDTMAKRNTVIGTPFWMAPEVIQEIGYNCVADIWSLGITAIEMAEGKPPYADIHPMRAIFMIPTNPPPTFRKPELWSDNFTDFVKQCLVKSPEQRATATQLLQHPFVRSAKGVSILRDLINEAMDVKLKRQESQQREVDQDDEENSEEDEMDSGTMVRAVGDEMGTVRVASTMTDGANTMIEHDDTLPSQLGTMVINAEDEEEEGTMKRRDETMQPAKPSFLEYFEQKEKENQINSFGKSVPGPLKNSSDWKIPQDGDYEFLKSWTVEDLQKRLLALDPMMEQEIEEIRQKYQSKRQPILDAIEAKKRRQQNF
Sequence of Serine/threonine-protein kinase SIK2 (Q9H0K1 whole entry): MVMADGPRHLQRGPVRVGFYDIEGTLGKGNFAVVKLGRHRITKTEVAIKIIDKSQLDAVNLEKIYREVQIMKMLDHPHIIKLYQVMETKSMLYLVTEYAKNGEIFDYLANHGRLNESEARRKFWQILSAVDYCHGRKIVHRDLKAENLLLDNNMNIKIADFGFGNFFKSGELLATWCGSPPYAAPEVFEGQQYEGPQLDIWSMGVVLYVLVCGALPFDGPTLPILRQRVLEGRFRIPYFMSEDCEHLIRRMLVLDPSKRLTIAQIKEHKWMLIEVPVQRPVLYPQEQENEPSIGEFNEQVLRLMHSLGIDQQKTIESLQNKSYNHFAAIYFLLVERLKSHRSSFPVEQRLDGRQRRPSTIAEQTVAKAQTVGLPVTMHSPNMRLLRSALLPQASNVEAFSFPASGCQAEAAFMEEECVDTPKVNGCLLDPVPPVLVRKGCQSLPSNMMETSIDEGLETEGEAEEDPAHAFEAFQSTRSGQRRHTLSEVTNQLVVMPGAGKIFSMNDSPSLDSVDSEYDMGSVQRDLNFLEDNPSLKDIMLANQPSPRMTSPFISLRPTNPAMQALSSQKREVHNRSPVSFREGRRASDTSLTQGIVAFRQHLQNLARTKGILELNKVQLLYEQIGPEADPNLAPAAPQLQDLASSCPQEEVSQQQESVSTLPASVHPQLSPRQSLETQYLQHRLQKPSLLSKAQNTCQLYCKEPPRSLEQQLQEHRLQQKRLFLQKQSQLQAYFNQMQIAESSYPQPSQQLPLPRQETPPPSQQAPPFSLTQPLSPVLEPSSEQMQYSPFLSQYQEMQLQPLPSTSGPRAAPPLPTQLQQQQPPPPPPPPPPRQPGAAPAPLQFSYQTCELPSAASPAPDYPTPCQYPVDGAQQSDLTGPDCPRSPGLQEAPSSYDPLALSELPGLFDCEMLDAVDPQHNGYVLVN
Sequence of Glycogen synthase kinase-3 beta (P49841 whole entry): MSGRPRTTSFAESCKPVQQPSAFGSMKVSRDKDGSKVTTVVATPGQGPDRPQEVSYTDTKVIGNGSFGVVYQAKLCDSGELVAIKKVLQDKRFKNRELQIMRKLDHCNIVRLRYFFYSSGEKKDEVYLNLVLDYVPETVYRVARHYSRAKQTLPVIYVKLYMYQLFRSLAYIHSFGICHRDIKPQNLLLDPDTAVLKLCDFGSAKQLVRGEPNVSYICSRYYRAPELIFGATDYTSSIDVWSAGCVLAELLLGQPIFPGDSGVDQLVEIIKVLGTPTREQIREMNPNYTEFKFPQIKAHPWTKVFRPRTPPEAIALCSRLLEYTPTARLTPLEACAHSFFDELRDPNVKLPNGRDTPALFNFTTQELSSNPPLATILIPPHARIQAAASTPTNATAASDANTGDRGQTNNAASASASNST
Sequence of Ribosomal protein S6 kinase alpha-1 (Q15418 whole entry): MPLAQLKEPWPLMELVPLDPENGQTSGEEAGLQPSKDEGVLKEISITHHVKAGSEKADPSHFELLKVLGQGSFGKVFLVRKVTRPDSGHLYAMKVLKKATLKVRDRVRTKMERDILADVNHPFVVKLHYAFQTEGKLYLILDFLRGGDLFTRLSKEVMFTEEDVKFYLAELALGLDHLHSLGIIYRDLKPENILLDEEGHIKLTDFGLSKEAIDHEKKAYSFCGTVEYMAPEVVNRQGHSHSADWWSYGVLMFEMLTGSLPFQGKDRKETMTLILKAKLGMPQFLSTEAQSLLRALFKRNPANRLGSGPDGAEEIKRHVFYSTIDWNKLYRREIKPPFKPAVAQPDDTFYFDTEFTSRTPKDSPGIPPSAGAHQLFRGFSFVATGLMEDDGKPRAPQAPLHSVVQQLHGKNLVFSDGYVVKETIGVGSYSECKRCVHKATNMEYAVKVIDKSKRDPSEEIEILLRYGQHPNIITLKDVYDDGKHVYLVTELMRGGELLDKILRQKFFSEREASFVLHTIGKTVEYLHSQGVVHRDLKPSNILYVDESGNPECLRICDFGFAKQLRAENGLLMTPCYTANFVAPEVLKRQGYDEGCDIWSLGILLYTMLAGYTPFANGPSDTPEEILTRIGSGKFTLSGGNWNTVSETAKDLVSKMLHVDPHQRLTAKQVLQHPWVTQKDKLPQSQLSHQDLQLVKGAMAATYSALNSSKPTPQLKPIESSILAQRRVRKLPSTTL
Sequence of Insulin-like growth factor 1 receptor (P08069 31-736 limits assumed): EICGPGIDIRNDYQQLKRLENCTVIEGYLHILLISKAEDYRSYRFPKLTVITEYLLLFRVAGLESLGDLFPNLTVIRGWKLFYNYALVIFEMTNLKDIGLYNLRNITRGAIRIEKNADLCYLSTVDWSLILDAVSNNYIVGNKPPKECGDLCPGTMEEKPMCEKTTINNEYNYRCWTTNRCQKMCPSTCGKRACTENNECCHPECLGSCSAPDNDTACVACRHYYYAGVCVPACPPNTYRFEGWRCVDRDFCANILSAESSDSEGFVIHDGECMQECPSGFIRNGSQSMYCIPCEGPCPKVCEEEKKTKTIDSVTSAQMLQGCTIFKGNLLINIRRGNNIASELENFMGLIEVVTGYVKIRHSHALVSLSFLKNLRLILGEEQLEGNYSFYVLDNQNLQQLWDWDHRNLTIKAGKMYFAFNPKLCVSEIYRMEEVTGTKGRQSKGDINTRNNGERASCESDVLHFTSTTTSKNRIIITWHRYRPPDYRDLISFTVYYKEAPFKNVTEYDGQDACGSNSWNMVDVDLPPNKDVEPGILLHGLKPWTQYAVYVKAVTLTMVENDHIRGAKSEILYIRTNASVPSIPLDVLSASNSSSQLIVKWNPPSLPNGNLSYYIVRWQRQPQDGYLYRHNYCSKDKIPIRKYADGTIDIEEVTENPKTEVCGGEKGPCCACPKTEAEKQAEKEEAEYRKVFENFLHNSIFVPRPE
Sequence of Insulin-like growth factor 1 receptor (P08069 741-1367 limits assumed): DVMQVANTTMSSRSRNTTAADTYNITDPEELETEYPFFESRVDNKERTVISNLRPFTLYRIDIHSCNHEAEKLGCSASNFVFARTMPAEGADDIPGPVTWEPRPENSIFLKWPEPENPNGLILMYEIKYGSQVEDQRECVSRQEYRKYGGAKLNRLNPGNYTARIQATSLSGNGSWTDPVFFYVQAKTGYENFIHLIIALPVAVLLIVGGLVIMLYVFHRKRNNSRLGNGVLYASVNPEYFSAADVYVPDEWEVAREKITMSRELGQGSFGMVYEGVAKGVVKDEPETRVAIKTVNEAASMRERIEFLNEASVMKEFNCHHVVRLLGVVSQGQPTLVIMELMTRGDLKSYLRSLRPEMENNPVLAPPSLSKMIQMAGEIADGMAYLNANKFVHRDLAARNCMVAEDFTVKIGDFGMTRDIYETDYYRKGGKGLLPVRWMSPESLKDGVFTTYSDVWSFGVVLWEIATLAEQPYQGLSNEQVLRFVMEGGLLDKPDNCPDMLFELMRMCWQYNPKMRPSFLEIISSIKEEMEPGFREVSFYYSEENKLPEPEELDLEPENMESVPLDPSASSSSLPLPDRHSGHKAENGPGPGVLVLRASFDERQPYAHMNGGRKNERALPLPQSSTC

COc1ncc(F)cc1CNc1ccc(Cc2c[nH]c3ncc(C)cc23)c(F)n1 [PLX-5622]
Activity (Mus musculus [1]): 76 | IC50 [2]: > 1000 nM | Activity [3]: 6.689 RPKM | Activity [4]: 3.234 RPKM | Activity (Mus musculus [5]): inactive | IC50 [6]: > 1000 nM | AUC(0-inf) [7]: 6230 ng·h/mL | AUC(0-inf) [8]: 215000 ng·h/mL | Activity (Mus musculus [9]): 83.86 | Activity [10]: 0 RPKM | IC50 [11]: > 1000 nM | IC50 [12]: > 1000 nM | IC50 [13]: > 1000 nM | Activity (Mus musculus [14]): 70.442% | IC50 [15]: > 1000 nM | bioavailability [16]: 89% | Activity (Mus musculus [17]): Active | IC50 [18]: > 1000 nM | Activity [19]: 89.626 RPKM | IC50 [20]: > 1000 nM | IC50 [21]: > 1000 nM | AUC at 336 h [22]: 104000 ng·h/mL | Activity [23]: 83.818% | concentration [24]: 13.5 µM | IC50 [25]: > 1000 nM | Activity (Mus musculus [26]): 89.514 pg | Activity (Mus musculus [27]): Active | AUC at 4320 h [28]: 57300 ng·h/mL | Flu intensity (Mus musculus [29]): 0.249 a.u. | IC50 [30]: > 1000 nM | Activity [31]: 0 RPKM
